Assay outcomes deposited in PubChem by The Scripps Research Institute Molecular Screening Center.
OX1R antag-1: antagonists of human orexin 1 receptor (OX1R); O43613; actives 1.8% (n = 330,000); AID 485270; OX1R-expressing cells, FRET antagonist read-out; inhibition, % at 6.6 µM; in the data active = inhibition mostly above about 38%, no sharp cut-off; inactive = mostly below about 40%;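 also: 0% = agonist challenge alone and 100% = reference antagonist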
CHO parental Ca: counter-screen: ATP calcium response change in parental CHO cells | actives 0.63% (n = 330,000) | parental CHO-K1, ATP-induced calcium, Fluo-8 fluorescence | AID 463079 | inhibition, % at 5.6 µM;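 active = inhibition above that plate's mean sample inhibition plus 3 SD, cut at about 26% in these data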;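 also: 0% = ATP-challenged DMSO wells and 100% = DMSO wells without ATP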
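Assay system: parental CHO cells; Read-out basis: percent inhibition of ATP-evoked calcium rise, normalized to controls; Benchmarks: ATP and no-ATP DMSO wells; Compound dosing: single nominal dose of 5.6 µM per compound; Signal: Fluo-8 calcium dye fluorescence; Also added: ATP as calcium-mobilizing challenge; Repeats: singlicate.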
OX1R antag-2: antagonists of human orexin 1 receptor; O43613; CHO/OX1R cells, Fluo-8 calcium fluorescence, orexin A; inhibition, % at 5 µM; actives 0.43% (n = 330,000);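 active = inhibition above its plate's threshold, mean inhibition of all tested compounds on the plate plus 3 SD, cut at about 37% in these data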;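 also: 0% = orexin A challenge wells and 100% = SB-334867-A antagonist wells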
TAAR1 antag: human TAAR1 antagonism; actives 1.5% (n = 360,000); CHO RD-HGA16 TAAR1, Fluo-8 calcium fluorescence, antagonist; inhibition, % at 3 µM; Q96RJ0;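 active = inhibition above a per-plate cutoff, the mean inhibition of test compounds on that plate plus 3 SD, cut at about 49% in these data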;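 also: 0% = DMSO plus EC80 beta-PEA response and 100% = DMSO alone without agonist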
Target sequence (Q96RJ0 whole entry, looked up): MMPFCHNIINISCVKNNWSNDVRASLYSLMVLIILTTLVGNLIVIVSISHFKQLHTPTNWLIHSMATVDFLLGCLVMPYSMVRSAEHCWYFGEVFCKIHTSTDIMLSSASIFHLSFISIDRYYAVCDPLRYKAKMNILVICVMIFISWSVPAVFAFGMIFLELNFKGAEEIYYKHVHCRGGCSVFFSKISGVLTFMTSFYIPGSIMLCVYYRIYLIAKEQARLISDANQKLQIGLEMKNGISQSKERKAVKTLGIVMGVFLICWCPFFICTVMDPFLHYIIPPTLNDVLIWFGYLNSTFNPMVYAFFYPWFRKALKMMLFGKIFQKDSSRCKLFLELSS
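Test system – hTAAR1-expressing CHO RD-HGA16 cells, Gα16-coupled · Also added – β-PEA at EC80 concentration, post-compound challenge · Compound – 3 µM, single point · Incubation – dye loading 75 min at 37 °C, then 30 min room temperature · Measured by – Fluo-8 intracellular calcium dye fluorescence, real-time kinetic reads · Benchmarks – vehicle and agonist controls · Replicates – singlicate, one well per test compound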
TAAR1 ag: human TAAR1 agonism | CHO RD-HGA16 TAAR1, Fluo-8 calcium fluorescence; vehicle wells 0%, saturating PEA agonist 100% | actives 0.99% (n = 360,000) | Q96RJ0 | AID 624467 | activation, % at 3 µM;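 active = activation above the mean activation of all test compounds in the run plus 3 SD, cut at about 38% in these data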
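Signal – calcium-sensitive Fluo-8 signal, excitation 470-495, emission 515-575 nm · System – RD-HGA16 (CHO) cells co-expressing Gα16 and hTAAR1 · Incubation – 17-24 h seeding, 75 min 37 °C dye, 30 min RT · Compound dosing – 3 µM single concentration · Repeats – no replicates (n 1)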
TAAR1 nonsel count: nonselective antagonist in TAAR1 antagonist counter-screen; counterscreen cell line, calcium fluorescence, antagonist mode; AID 651780; shares compounds with TAAR1 antag; inhibition, % at 3 µM; actives 77% (n = 2,400); in the data active = inhibition above about 22%;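 also: CHO-Ga16 host cells stimulated with ATP at an EC80 level; 0% = agonist EC80 plus vehicle and 100% = vehicle without agonist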
TAAR1 ant conf: confirmation of human TAAR1 antagonists; inhibition, % at 3 µM; actives 40% (n = 2,400); AID 651785; TAAR1-expressing cells, fluorescence antagonist read-out; shares compounds with TAAR1 antag; in the data active = inhibition above about 49%;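 also: CHO-Ga16 host cells challenged with agonist PEA near its EC80; 0% = agonist at EC80 plus vehicle and 100% = vehicle with no agonist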
Ga16 ag counter: nonselective Ga16 agonist in TAAR1 antagonist counter-screen | shares compounds with TAAR1 antag | Ga16-expressing cells, calcium fluorescence, agonist counterscreen | activation, % at 3 µM | actives 18% (n = 2,400) | AID 651953; in the data active = activation above about 12%;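 also: 0% = vehicle wells and 100% = saturating stimulus response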
TAAR1 ag count: counter-screen for human TAAR1 antagonists: TAAR1 agonists. shares compounds with TAAR1 antag. hTAAR1 cell line, fluorescence activation, agonist mode. activation, % at 3 µM. actives 2% (n = 2,400). AID 651955; in the data active = activation above about 37%;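 also: CHO cells stably expressing TAAR1 with calcium dye readout; 0% = DMSO vehicle and 100% = full agonist response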
The depositor's hits bear a star; x = no result shown. Rows were chosen to be rich in hits. Some 4% of all compounds tested hit in one or more screens of this group.

SMILES	OX1R antag-1	CHO parental Ca	OX1R antag-2	TAAR1 antag	TAAR1 ag	TAAR1 nonsel count	TAAR1 ant conf	Ga16 ag counter	TAAR1 ag count
CCOC(=O)/C(=N\Nc1ccccc1Cl)N1CCN(c2ccccc2OC)CC1	33	-33	-46	-17	1	x	x	x	x
Cc1ccc(C)c(S(=O)(=O)N2CCN(c3nc(-c4cccnc4)nc4ccccc34)CC2)c1	47*	-39	31	61*	5	13	38	6	8
COc1ccc(NC(=O)[C@@H]2CCCN2S(=O)(=O)c2ccc(Cl)cc2)cc1	22	-12	4	-13	1	x	x	x	x
Cc1cc(=O)oc2c3c(cc(OCC(=O)NCc4ccccc4)c12)OC(C)(C)CC3	11	-16	-35	68*	3	24*	34	2	0
Cc1ccc(S(=O)(=O)NNC(=O)NC23CC4CC(CC(C4)C2)C3)cc1	7	-11	-14	6	3	x	x	x	x
c1ccc(-c2nc3ccccc3nc2-c2ccc(CN3CCC(c4nc5ccccc5[nH]4)CC3)cc2)cc1	x	x	x	53*	17	34*	45	16*	35
Cc1nnc(SCC(=O)Nc2nsc(-c3ccc(C(C)(C)C)cc3)n2)s1	21	-13	-25	59*	2	32*	39	7	4
COc1cc(CCN(C(=O)c2cc3ccccc3[nH]2)C(c2ccccn2)c2nc3ccccc3[nH]2)cc(OC)c1 (stereo not given)	x	x	x	16	3	x	x	x	x
CN(Cc1ccsc1)C(=O)Cn1cc(Br)ccc1=O	-1	7	4	-2	2	x	x	x	x
Cc1cccc(N2CCN(C(=O)c3nn(C)c4c3CS(=O)(=O)c3ccccc3-4)CC2C)c1 (stereo not given)	-5	-24	-20	53*	15	31*	44	10	9
COc1cccc(-c2csc(N3CCN(C(=O)Nc4ccc(F)cc4)CC3)n2)c1	15	13	12	79*	11	55*	64*	11	6
Cc1ccc2c(c1)N(CC(=O)NCCCc1ccccc1)C(=O)c1cccnc1O2	18	-8	-4	73*	13	27*	45	9	8
COc1ccccc1CN(C(=O)CNC(=O)c1ccco1)C(C(=O)NCC1CCCO1)c1ccccc1 (stereo not given)	3	-12	-6	68*	17	32*	47	8	10
CC1=C(C(=O)OCC(C)C)C(c2ccsc2)C2=C(CCCC2=O)N1 (stereo not given)	2	-8	-18	-15	-1	x	x	x	x
CSc1nnc(C(C)c2ncc(C(F)(F)F)cc2Cl)n1C (stereo not given)	13	-3	2	-1	12	x	x	x	x
CCc1sc(C(=O)Nc2ccc(NC(C)=O)cc2)cc1C	11	-6	-15	10	8	x	x	x	x
CC(C)[C@H](N)C(=O)N[C@H](C(=O)N1CCC2CCN(Cc3ccccc3)CC21)C(C)C (stereo not given in full)	x	x	x	8	3	x	x	x	x
O=C(COC(=O)c1ccco1)NC1CCCC1	4	15	6	3	2	x	x	x	x
COc1ccc2[nH]c3c(c2c1)CCN1C(=O)C(CC(=O)NCc2ccco2)C[C@H](C(=O)N2CCCCC2)[C@@]31CCc1ccccc1 (stereo not given in full)	6	-13	-8	-32	-1	x	x	x	x
C=C(C)C(O)CC/C(C)=C/Cc1c(O)ccc(C(=O)/C=C/c2ccc(O)cc2)c1O (stereo not given)	2	31*	30	70*	9	29*	29	7	7
CCC(C)N=CC1=C(O)CC(c2ccccc2)CC1=O (stereo not given)	20	-4	-24	14	1	x	x	x	x
CCCNC(=O)Cn1c(=O)/c(=C/c2ccc(-c3cccc([N+](=O)[O-])c3)o2)s/c1=C\C(=O)C(C)(C)C	x	x	x	6	2	x	x	x	x
CCOc1ccc(OCCOCCN2CCc3ccccc3C2)cc1	13	-4	-19	-13	33	x	x	x	x
COc1ccc(S(=O)(=O)c2cnc3ccc(OC)cc3c2N2CCC3(CC2)OCCO3)cc1	15	-14	-12	72*	13	25*	50*	8	6
COc1cc(-c2noc(C)c2C#Cc2ccsc2)cc(OC)c1OC	50	-2	10	65*	28	18	34	6	20
SMILES	OX1R antag-1	CHO parental Ca	OX1R antag-2	TAAR1 antag	TAAR1 ag	TAAR1 nonsel count	TAAR1 ant conf	Ga16 ag counter	TAAR1 ag count
Cn1c2ccccc2c(=O)c2ccc(C#Cc3ccccn3)cc21	34	-15	-34	-2	8	x	x	x	x
CC(=O)c1c(C)[nH]c(C(=O)Nc2cccc(S(=O)(=O)N(C)c3ccccc3)c2)c1C	50	-7	7	61*	17	44*	66*	14*	13
CN(CC(=O)Nc1cccc(F)c1)C(=O)c1cn(-c2ccccc2)nc1-c1ccc(Cl)cc1	13	-19	-16	16	1	x	x	x	x
CCOC(=O)C1=C(C)NC(C)=C(C(=O)OCC)C1C(=O)OCC(=O)NC(C)C	23	-12	-26	60*	16	23*	45	8	9
CCCCNC(=O)CO/N=C(\C)c1cc2ccccc2o1	22	-2	-10	7	-1	x	x	x	x
C[C@@H]1ON(C)[C@H]2C[C@H]3c4[nH]c5c(-c6cccc(Cl)c6)cccc5c4CCN3C(=O)[C@@H]12	x	x	x	6	3	x	x	x	x
O=C(NCCN1C(=O)S/C(=C/c2cccnc2)C1=O)c1cccs1	25	-17	-7	3	1	x	x	x	x
CN(C)CCN(C(=O)/C=C/c1cccs1)c1nc2c(F)cc(F)cc2s1	12	-13	-17	56*	32	15	16	4	9
CC(=O)c1ccc(S(=O)(=O)N2CCN(CC(=O)Nc3ccccc3C(=O)NC3CC3)CC2)cc1	5	-17	-19	41	17	x	x	x	x
Cc1ccccc1OCCNc1cc(N2CCN(CCO)CC2)ccc1[N+](=O)[O-]	27	-3	6	24	28	x	x	x	x
N#Cc1ccccc1S(=O)(=O)N1CCN(CC(=O)Nc2ccccc2C(=O)NC2CC2)CC1	3	-17	-21	56*	14	24*	47	8	10
Nn1cnnc1N/N=C/c1ccc(Cl)cc1Cl	x	x	x	-10	0	x	x	x	x
O=C1N[C@H](Cc2ccccc2)COC(=O)[C@H](Cc2ccc(F)cc2)C/C=C\C[C@@H]1CC(=O)N(CCO)Cc1ccccc1	5	-23	-3	54*	35	32*	49*	12*	17
Cc1ccccc1NC(=O)C1CCCN(S(=O)(=O)c2cccc3cccnc23)C1 (stereo not given)	18	-20	-26	54*	13	20	39	7	7
Cc1ccccc1Cn1cc(NC(=O)c2cc(-c3cccs3)on2)cn1	6	-2	8	62*	27	33*	62*	22*	14
Nc1[nH]c(C(=O)c2ccc(Cl)cc2)c(-c2ccc(Br)cc2)c1C(=O)NCc1ccc(Cl)cc1Cl	x	x	x	-9	0	x	x	x	x
COc1ccc(N(Cc2cc3ccccc3[nH]c2=O)S(=O)(=O)c2ccc(C)cc2)cc1	9	-16	-29	55*	1	21	36	8	9
